# Source: PubChem (Johns Hopkins Ion Channel Center)
# Only some compounds are listed: those with a hit (about 2.3% of all), similar ones and a draw of the others.
# TRPC4 act – activators of mouse TRPC4 channel, primary screen, Fluo4 calcium, HEK293 TRPC4beta/mu-opioid cells | Fluo4 calcium fluorescence; active compounds read high | B-score at 10 µM | 310,000 tested, 0.49% active;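 active means B-score above 5 SD of library B-scores, and initial fluorescence ratio not above library mean plus 5 SD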;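 further: positive B-score marks a calcium rise read as TRPC4 activation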
# Target sequence (Q9QUQ5 whole entry, looked up): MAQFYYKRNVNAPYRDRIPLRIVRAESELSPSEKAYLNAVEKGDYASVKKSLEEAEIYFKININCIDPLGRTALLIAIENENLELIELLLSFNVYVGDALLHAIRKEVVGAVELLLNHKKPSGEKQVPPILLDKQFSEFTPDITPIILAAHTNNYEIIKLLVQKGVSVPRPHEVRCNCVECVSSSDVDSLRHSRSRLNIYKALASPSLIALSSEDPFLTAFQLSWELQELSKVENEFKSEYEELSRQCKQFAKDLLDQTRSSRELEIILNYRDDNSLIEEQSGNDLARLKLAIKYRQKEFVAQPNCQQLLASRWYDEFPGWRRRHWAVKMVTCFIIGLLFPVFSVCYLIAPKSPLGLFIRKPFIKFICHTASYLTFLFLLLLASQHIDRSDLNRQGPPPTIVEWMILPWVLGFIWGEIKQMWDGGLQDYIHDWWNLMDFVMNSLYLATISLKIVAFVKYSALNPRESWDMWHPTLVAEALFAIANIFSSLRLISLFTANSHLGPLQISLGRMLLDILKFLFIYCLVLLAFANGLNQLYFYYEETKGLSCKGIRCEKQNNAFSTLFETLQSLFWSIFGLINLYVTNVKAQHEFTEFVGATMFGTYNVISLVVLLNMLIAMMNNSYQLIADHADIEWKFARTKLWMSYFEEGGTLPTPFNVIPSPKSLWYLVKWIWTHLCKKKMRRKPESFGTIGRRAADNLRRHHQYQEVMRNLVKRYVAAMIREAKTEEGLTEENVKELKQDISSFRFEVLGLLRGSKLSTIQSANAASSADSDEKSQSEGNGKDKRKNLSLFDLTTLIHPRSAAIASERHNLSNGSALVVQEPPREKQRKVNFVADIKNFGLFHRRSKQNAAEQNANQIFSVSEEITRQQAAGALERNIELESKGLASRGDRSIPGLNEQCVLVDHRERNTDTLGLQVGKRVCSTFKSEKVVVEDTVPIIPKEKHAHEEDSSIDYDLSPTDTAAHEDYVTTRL
#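 Technique: kinetic Fluo4 calcium fluorescence; Test system: TRPC4beta and mu-opioid receptor HEK293 stable cells; Measure: B-scored integrated calcium fluorescence ratio; Benchmarks: low control buffer alone, high control maximal DAMGO; Schedule: 45 min room-temperature Fluo4 loading, 110 s read.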
# TRPC6 act – mouse TRPC6 channel activators, primary screen, cell-based, HEK293, membrane potential dye; HEK293-TRPC6 membrane potential dye fluorescence; active compounds read high; B-score at 10 µM; 310,000 tested, 0.13% active; AID 2550, 2010;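 active means B-score of the integrated fluorescence ratio above library mean plus 3 SD, and starting fluorescence ratio within library mean plus 5 SD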;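 further: higher score means more depolarization so channel activation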
# TRPC4 inh – inhibitors of mouse TRPC4 channel, primary screen, Fluo4 calcium, HEK293 TRPC4beta/mu-opioid cells; Short transient receptor potential channel 4 (Mus musculus), Q9QUQ5; 300,000 tested, 0.39% active; B-score at 10 µM; AID 2247, 2010; DAMGO-evoked Fluo4 calcium flux; active compounds read low;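 active means B-score over 3 SD under the library average, no early fluorescence shift, positive overall ratio signal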
#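 material = TRPC4beta/mu-opioid receptor HEK293 cell line | probe or stimulus = sequential submaximal and maximal DAMGO stimulation | compound dosing = one concentration per compound | measured by = Fluo4 Ca2+ flux fluorescence | evaluation = integrated fluorescence ratio relative to baseline, converted to per-well B score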
# TRPC6 inhibitor – mouse TRPC6 channel inhibitors, primary screen, cell-based, HEK293, membrane potential dye. 310,000 tested, 1.1% active. ACh-evoked depolarization; active compounds read low. AID 2553, 2010. B-score at 10 µM;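 active means B-score under library mean minus 3 SD, initial fluorescence not abnormally high, positive integrated signal ratio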;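 further: B-score derived from integrated fluorescence ratio over the kinetic read; more negative B-score means stronger inhibition of depolarization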
# TRPC4 potent – positive allosteric modulators of TRPC4, primary screen, cell-based, mouse TRPC4beta, HEK293 mu-opioid, Fluo-4 calcium; Short transient receptor potential channel 4 (Mus musculus), Q9QUQ5; DAMGO EC20, Fluo-4 Ca2+ flux; active compounds read high; B-score at 10 µM; 310,000 tested, 0.42% active; AID 2227, 2009;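 active means B-score of calcium response area above 5 SD of library B-scores, with initial fluorescence ratio within 5 SD of library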;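 further: B-score of integrated fluorescence ratio over time as area under calcium response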
# The depositor's hits bear a star; i = inactive.
SMILES,TRPC4 act,TRPC6 act,TRPC4 inh,TRPC6 inhibitor,TRPC4 potent
C=CCn1c(N2CCOCC2)nc2c1c(=O)[nH]c(=O)n2C,i,i,i,i,i
Cc1ccccc1NC(=O)CSc1nc2ccccc2c(=O)n1CC1CCCO1 (stereo not given),i,i,i,i,i
COc1ccc(-c2c(C)[nH]n3c(=O)c(Cc4ccccc4)c(C)nc23)cc1,i,i,-6*,i,i
Cc1cc2ccccn2c1C(=O)c1ccccc1F,i,i,i,i,i
CC12CC3CC(C)(C1)CC(C(=O)N1CCCC1)(C3)C2,i,i,-6*,i,i
CN1CCN(NC(=O)c2cccc(S(=O)(=O)N3CCCCCC3)c2)CC1,i,i,i,i,i
CCOC(=O)COc1cc(-n2c(=S)[nH]c3ccccc3c2=O)c(Cl)cc1Cl,i,i,i,i,31*
O=C(Nc1cccc(Cl)c1)NC1CCN(C2CCCCC2)C1 (stereo not given),46*,i,i,i,i
CCOC(=O)c1c(-c2ccc(OC)cc2)oc2ccc(O)cc12,i,i,i,i,17*
Cc1ccccc1NC(=O)CN1CCN(C)CC1,i,i,i,i,i
Cc1cc(Cl)cc2c1NC(=O)[C@]21[C@@H]2C(=O)N(Cc3ccccc3)C(=O)[C@@H]2[C@@H]2CCCN21,50*,i,i,i,i
O=C(N/N=C/c1cc2c(cc1Br)OCO2)c1cc2ccccc2o1,i,i,-7*,i,i
Cc1ccc2oc(C(=O)N3CCC(O)(c4ccccc4)CC3)c(C)c2c1,i,i,i,i,15*
O=C(C[n+]1cc(-c2ccccc2)n2c1CCC2)c1cccs1,i,i,i,i,i
CCN(CC)c1ccc2c(Cl)c(Br)c(=O)oc2c1,i,i,-6*,i,i
Cc1ccc(Sc2cc(C(=O)NCCN(C)C)c3ccccc3n2)cc1,203*,i,i,i,i
CN(C)/C=N/c1sc2c(c1C#N)CCCC2,i,i,i,i,i
CS(=O)(=O)N(CC(=O)Nc1ccc2c(c1)OCCO2)Cc1ccc(Cl)cc1,i,i,i,i,i
O=C(C1COc2ccccc2O1)N1CCN(c2nc3ccccc3s2)CC1 (stereo not given),i,i,i,i,i
O=[N+]([O-])c1cccc(/C=N/Nc2nc(NCc3ccccc3)nc(N3CCOCC3)n2)c1O,53*,i,i,i,i
O=C(CCS(=O)(=O)c1ccc(Br)cc1)NC1CCCCCC1,i,i,i,i,i
COCCN(CCOC)C(=O)c1cc2sc3ccccc3c2s1,i,i,i,i,13*
CCCn1nc(C(=O)NC2CCCc3ccccc32)c2ccccc2c1=O (stereo not given),i,i,i,i,23*
Cc1cc(Oc2ccc(-c3ccccc3)cc2)nc(N2CCOCC2)n1,i,i,i,i,i
COc1ccc(-c2nc(CSCC(=O)NC3CC3)c(C)o2)cc1OC,i,i,i,i,i
SMILES,TRPC4 act,TRPC6 act,TRPC4 inh,TRPC6 inhibitor,TRPC4 potent
CCc1cc(C(=O)NCCN(C)C)cs1,78*,i,i,i,i
CC(C)(C)c1cc(CCC(=O)NNC(=S)NC(=O)c2ccccc2)cc(C(C)(C)C)c1O,211*,i,i,i,i
COc1ccccc1-n1c(SCC(=O)c2ccc(O)cc2O)nc2cc([N+](=O)[O-])ccc21,i,i,i,i,i
CC(Oc1cccc2ccccc12)C(=O)N/N=C/c1cccnc1 (stereo not given),i,i,i,i,i
CCCn1c(C2CCCN2c2nc(-c3ccc(C)cc3)cs2)nc2ccccc21 (stereo not given),46*,i,i,i,i
Cc1cc2oc(=O)cc(CN3CCN(Cc4ccccc4)CC3)c2cc1O,79*,i,i,i,i
CCN1C(=O)c2ccccc2S(=O)(=O)c2ccc(C(=O)NCCOC)cc21,i,i,i,i,i
CC(OC(=O)c1cccc(-n2cnnn2)c1)C(=O)NCc1ccccc1 (stereo not given),i,i,i,i,i
Cc1cc(OCc2cc(C(=O)NCC3(C)COC3)no2)cc(C)c1Cl,i,i,-6*,i,i
CCCCn1c(SCC(=O)OCC)nc2c(sc(=S)n2-c2ccccc2OC)c1=O,i,i,-6*,i,i
O=C(NNC(=S)NC(=O)c1sc2ccccc2c1Cl)c1ccc(Cl)cc1,i,i,i,i,56*
C=CCNC(=O)c1cc2c(=O)n3cc(C)ccc3nc2nc1NCC1CCCO1 (stereo not given),i,i,i,-5.9*,i
Cc1ccc2c(c1)N(C(=O)CCC(=O)Nc1ccccc1Br)CC(C)O2 (stereo not given),i,i,-9*,i,i
Clc1ccc(OCCNCCc2ccccc2)cc1,98*,i,i,i,i
COc1cc(OC)cc(C(=O)Nc2ccc(Nc3ccccc3)cc2)c1,i,i,i,-5*,i
COC(=O)c1ccc(C2C(C(=O)c3ccco3)=C(O)C(=O)N2CC2CCCO2)cc1 (stereo not given),i,i,i,i,i
O=C(NC(=S)N1CCCCC1)C12CC3CC(CC(C3)C1)C2,i,i,i,i,i
Cc1ccccc1N(C(=O)c1snc(C(N)=O)c1N)C(C(=O)NCC1CCCO1)c1ccc(F)cc1 (stereo not given),i,i,-6*,i,i
Cc1onc(-c2ccccc2)c1C(=O)NC(=S)NNC(=O)c1ccccc1O,247*,i,i,i,i
CCCn1c(NC(=O)CCS(=O)(=O)c2ccc(C)cc2)nc2ccccc21,i,i,i,i,i
